Measurements taken from article PMC3873039 (Anti-Cancer Agents in Medicinal Chemistry, 2013).
pEC50, pIC50: −log10 of the molar value.

Assays:
HL60 [1] = assay: Cell cycle analysis, propidium iodide flow cytometry; assay type: cell-based, human; conditions: HL60, IC50 dose, 24 h; vehicle control G0/G1 = 56.8%
Procedure, shortened: (§1)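 Seeded at 0.5 x 10^6 cells per well in 12-well plates and treated 24 h at the IC50 concentration of each test compound from CellTiter-Glo. Cells were pelleted (400 g, 5 min), PBS-washed and fixed in 80% ethanol overnight at -20 °C. Staining used 50 µg/mL PI plus RNase overnight at 4 °C.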

MOLT-3 [2] = assay: Hoechst 33342 nuclear morphological analysis of apoptosis; assay type: cell-based; conditions: Homo sapiens, MOLT-3, 24 h, read-out: AP50 (50% induction of apoptosis), Hoechst 33342 staining (Hoe)
Procedure, shortened: (§2)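 Seeded at 0.5 x 10⁶ cells/well in 12-well plates and treated 24 h. Cells were pelleted (400 g, 5 min, 4 °C), washed in PBS, fixed in 4% paraformaldehyde, cytospun, air-dried, then stained with 10 μg/ml Hoechst 33342 for 10 min in the dark. Fluorescence microscopy: 200 cells counted, scored by condensed/intense nuclei, shrinkage, blebbing and apoptotic bodies. % apoptotic nuclei calculated. AP50 = concentration giving 50% apoptotic cells.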

HL60 [3] = assay: CellTiter-Glo luminescent cell viability assay; assay type: cell-based, human; conditions: HL60, 24 h, doses 0, 2, 10, 50, 250, 500 µM, p<0.05
Procedure, shortened: (§3)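 Cells grown in RPMI 1640 with 10% FBS, 1.5 mM L-glutamine and penicillin/streptomycin at 37 °C, 5% CO2. Seeded at 2.5 x 10³ cells/well and exposed 24 h to ethanol-dissolved test compound (0, 2, 10, 50, 250, 500 µM) with 0.1% ethanol vehicle. ATP luminescence normalized to vehicle (100%). IC50 taken from linear regression. Lowest significant dose set by one-way ANOVA/Tukey, p<0.05. Triplicates, three independent experiments.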

JURKAT = assay: CellTiter-Glo luminescent cell viability assay; assay type: cell-based, human; conditions: 24 h, doses 0, 2, 10, 50, 250, 500 µM, p<0.05
Procedure, shortened: as §3

KG1a [4] = assay: CellTiter-Glo luminescent cell viability assay; assay type: cell-based, human; conditions: 24 h; for pIC50: Homo sapiens, KG-1a, read-out: IC50 (50% inhibition of cellular proliferation); for The lowest dose of polyphenols at which there was a significant inhibition of cell proliferation compared to the vehicle control: KG1a, doses 0, 2, 10, 50, 250, 500 µM, p<0.05
Procedure, shortened: as §3

K562 [5] = assay: NucView caspase 3 activity assay by flow cytometry; assay type: cell-based, human; conditions: for pEC50: Homo sapiens, K562, 24 h, read-out: AP50 (50% induction of apoptosis), Caspase 3 activity assay (C3); for The lowest dose of polyphenols at which there was a significant induction of apoptosis compared to the vehicle control: K562, caspase 3 activity, 24 h, p<0.05
Procedure, shortened: (§4)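 Seeded at 0.5 x 10⁶ cells/well and treated 24 h, with series of 0–50 or 0–250 µM depending on compound. Normalized to vehicle (0% apoptosis). Mean ± STD, three independent experiments in triplicate. One-way ANOVA/Tukey, p<0.05. AP50 = concentration giving 50% apoptotic cells.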

CCRF-CEM [6] = assay: CellTiter-Glo luminescent cell viability assay; assay type: cell-based, human; conditions: 24 h, doses 0, 2, 10, 50, 250, 500 µM, p<0.05
Procedure, shortened: as §3

U937 [7] = assay: Cell cycle analysis, propidium iodide flow cytometry; assay type: cell-based, human; conditions: U937, IC50 dose, 24 h
Procedure, shortened: as §1

non-tumor cells (CD34+) [8] = assay: Hoechst 33342 nuclear morphological analysis of apoptosis; assay type: cell-based; conditions: 24 h, read-out: AP50 (50% induction of apoptosis), Hoechst 33342 staining (Hoe)
Procedure, shortened: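 CD34+ cells treated 24 h across the IC25–IC50 range, then pelleted (400 g, 4 °C) and fixed in 4% paraformaldehyde/PBS. Cytospins were air-dried and stained with 10 μg/ml Hoechst 33342 for 10 min in the dark, then viewed by fluorescence microscopy. 200 cells were scored per sample as % apoptotic nuclei (shrinkage, blebbing, chromatin condensation, apoptotic bodies). AP50 = concentration giving 50% apoptosis.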

CCRF-CEM [9] = assay: Hoechst 33342 nuclear morphological analysis of apoptosis; assay type: cell-based; conditions: Homo sapiens, 24 h, read-out: AP50 (50% induction of apoptosis), Hoechst 33342 staining (Hoe)
Procedure, shortened: as §2

[10] = system: non-tumor progenitor cells (CD34+); assay: Cell cycle analysis, propidium iodide flow cytometry; assay type: cell-based; conditions: 24 h, within the IC50 ranges used to treat the leukemic cell lines
MOLT-3 [11] = assay: Cell cycle analysis, propidium iodide flow cytometry; assay type: cell-based, human; conditions: MOLT-3, IC50 dose, 24 h
Procedure, shortened: as §1

U937 [12] = assay: CellTiter-Glo luminescent cell viability assay; assay type: cell-based, human; conditions: U937, 24 h, doses 0, 2, 10, 50, 250, 500 µM, p<0.05
Procedure, shortened: as §3

MOLT-3 [13] = assay: NucView caspase 3 activity assay by flow cytometry; assay type: cell-based, human; conditions: for pEC50: Homo sapiens, MOLT-3, 24 h, read-out: AP50 (50% induction of apoptosis), Caspase 3 activity assay (C3); for The lowest dose of polyphenols at which there was a significant induction of apoptosis compared to the vehicle control: MOLT-3, caspase 3 activity, 24 h, p<0.05
Procedure, shortened: as §4

KG1a [14] = assay: NucView caspase 3 activity assay by flow cytometry; assay type: cell-based, human; conditions: 24 h; for pEC50: Homo sapiens, KG-1a, read-out: AP50 (50% induction of apoptosis), Caspase 3 activity assay (C3); for The lowest dose of polyphenols at which there was a significant induction of apoptosis compared to the vehicle control: KG1a, caspase 3 activity, p<0.05
Procedure, shortened: as §4

non-tumor cells (CD34+) [15] = assay: NucView caspase 3 activity assay by flow cytometry; assay type: cell-based; conditions: 24 h; for pEC50: read-out: AP50 (50% induction of apoptosis), Caspase 3 activity assay (C3); for The lowest dose of polyphenols at which there was a significant induction of apoptosis compared to the vehicle control: CD34+ non-tumour control cells, caspase 3 activity, p<0.05
K562 [16] = assay: Cell cycle analysis, propidium iodide flow cytometry; assay type: cell-based, human; conditions: K562, IC50 dose, 24 h
Procedure, shortened: as §1

HL60 [17] = assay: Hoechst 33342 nuclear morphological analysis of apoptosis; assay type: cell-based; conditions: Homo sapiens, HL-60, 24 h, read-out: AP50 (50% induction of apoptosis), Hoechst 33342 staining (Hoe)
Procedure, shortened: as §2

CCRF-CEM [18] = assay: Cell cycle analysis, propidium iodide flow cytometry; assay type: cell-based, human; conditions: IC50 dose, 24 h
Procedure, shortened: as §1

K562 [19] = assay: CellTiter-Glo luminescent cell viability assay; assay type: cell-based, human; conditions: K562, 24 h, doses 0, 2, 10, 50, 250, 500 µM, p<0.05
Procedure, shortened: as §3

MOLT-3 [20] = assay: CellTiter-Glo luminescent cell viability assay; assay type: cell-based, human; conditions: MOLT-3, 24 h, doses 0, 2, 10, 50, 250, 500 µM, p<0.05
Procedure, shortened: as §3

CCRF-CEM [21] = assay: NucView caspase 3 activity assay by flow cytometry; assay type: cell-based, human; conditions: 24 h; for pEC50: Homo sapiens, read-out: AP50 (50% induction of apoptosis), Caspase 3 activity assay (C3); for The lowest dose of polyphenols at which there was a significant induction of apoptosis compared to the vehicle control: caspase 3 activity, p<0.05
Procedure, shortened: as §4

KG1a [22] = assay: Hoechst 33342 nuclear morphological analysis of apoptosis; assay type: cell-based; conditions: Homo sapiens, KG-1a, 24 h, read-out: AP50 (50% induction of apoptosis), Hoechst 33342 staining (Hoe)
Procedure, shortened: as §2

pEC50 (MOLT-3 [2])	pEC50 (K562 [5])	pEC50 (CCRF-CEM [9])	pEC50 (MOLT-3 [13])	pEC50 (KG1a [14])	pEC50 (HL60 [17])	SMILES	Percentage of cells in G0/G1 phase of cell cycle (significant accumulation) (HL60 [1])	The lowest dose of polyphenols at which there was a significant inhibition of cell proliferation compared to the vehicle control (HL60 [3]) [µM]	The lowest dose of polyphenols at which there was a significant inhibition of cell proliferation compared to the vehicle control (JURKAT) [µM]	pIC50 (KG1a [4])	The lowest dose of polyphenols at which there was a significant inhibition of cell proliferation compared to the vehicle control (KG1a [4]) [µM]	The lowest dose of polyphenols at which there was a significant induction of apoptosis compared to the vehicle control (K562 [5]) [µM]	The lowest dose of polyphenols at which there was a significant inhibition of cell proliferation compared to the vehicle control (CCRF-CEM [6]) [µM]	pEC50 (non-tumor cells (CD34+) [8])	Cell cycle arrest in non-tumour control cells [10]	The lowest dose of polyphenols at which there was a significant inhibition of cell proliferation compared to the vehicle control (U937 [12]) [µM]	The lowest dose of polyphenols at which there was a significant induction of apoptosis compared to the vehicle control (MOLT-3 [13]) [µM]	The lowest dose of polyphenols at which there was a significant induction of apoptosis compared to the vehicle control (KG1a [14]) [µM]	pEC50 (non-tumor cells (CD34+) [15])	The lowest dose of polyphenols at which there was a significant induction of apoptosis compared to the vehicle control (non-tumor cells (CD34+) [15]) [µM]	further results
4.30	< 4.30	4.30	4.30	< 4.30	4.30	O=c1c(O)c(-c2ccc(O)c(O)c2)oc2cc(O)cc(O)c12 [Quercetin]	G0/G1 =66.2%	2	2	3.81	10	10	2	< 3.30	No Arrest <50µM	2	10	10	< 4.30	50	Percentage of cells in G2/M phase of cell cycle (significant accumulation) (U937 [7]; vehicle control G2/M = 19.1%): G2/M =25%; Percentage of cells in G2/M phase of cell cycle (significant accumulation) (MOLT-3 [11]; vehicle control G2/M = 7.5%): G2/M =19%; Percentage of cells in G0/G1 phase of cell cycle (significant accumulation) (K562 [16]; vehicle control G0/G1 = 53.7%): G0/G1=60%; Percentage of cells in S phase of cell cycle (significant accumulation) (CCRF-CEM [18]; vehicle control S = 47.2%): S = 51.4%; The lowest dose of polyphenols at which there was a significant inhibition of cell proliferation compared to the vehicle control (K562 [19]): 2 µM; The lowest dose of polyphenols at which there was a significant inhibition of cell proliferation compared to the vehicle control (MOLT-3 [20]): 2 µM; pEC50 (CCRF-CEM [21]): 4.30; The lowest dose of polyphenols at which there was a significant induction of apoptosis compared to the vehicle control (CCRF-CEM [21]): 2 µM; pEC50 (KG1a [22]): 3.90
3.90	3.82	4.00	4.30	4.05	3.89	O=c1cc(-c2ccc(O)cc2)oc2cc(O)cc(O)c12 [Apigenin]	G0/G1=67%	10	50	3.30	10	10	10	< 3.30	No Arrest ≤250µM	10	50	10	< 3.60	250	Percentage of cells in G0/G1 phase of cell cycle (significant accumulation) (U937 [7]; vehicle control G0/G1 = 44.03%): G0/G1 =59%; Percentage of cells in S phase of cell cycle (significant accumulation) (MOLT-3 [11]; vehicle control S = 24.8%): S =35%; Percentage of cells in S phase of cell cycle (significant accumulation) (K562 [16]; vehicle control S = 32.06%): S =50.2%; Percentage of cells in G0/G1 phase of cell cycle (significant accumulation) (CCRF-CEM [18]; vehicle control G0/G1 = 41.9%): G0/G1 =52.2%; The lowest dose of polyphenols at which there was a significant inhibition of cell proliferation compared to the vehicle control (K562 [19]): 10 µM; The lowest dose of polyphenols at which there was a significant inhibition of cell proliferation compared to the vehicle control (MOLT-3 [20]): 50 µM; pEC50 (CCRF-CEM [21]): 4.30; The lowest dose of polyphenols at which there was a significant induction of apoptosis compared to the vehicle control (CCRF-CEM [21]): 10 µM; pEC50 (KG1a [22]): 3.63
